Test results published in ChEMBL document CHEMBL1125868, “Antidopaminergic effects of the stereoisomers of N-[(1-alkyl-2- pyrrolidinyl)methyl]-5-sulfamoylbenzamides and -2,3-dihydrobenzofuran-7-carboxamides” (J Med Chem, 1991).

Experiments:
[1] = target: D(2) dopamine receptor (Rattus norvegicus, UniProt P61169); test: Binding affinity towards dopamine receptor D2 using as [3H]-spiperone radioligand.
In short: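 Rat striatal membranes washed in 50 mM Tris-HCl pH 7.7, then resuspended in 50 mM Tris-HCl pH 7.1 with NaCl, KCl, CaCl2, MgCl2, ascorbate and 10 μM pargyline, preincubated 10 min at 37 °C. Incubated with [3H]spiperone (0.2 nM final) for 20 min at 37 °C, then filtered. IC50 read from concentration-inhibition curves.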

[2] = system: Mus musculus; test: Ability to inhibit apomorphine induced hyperactivity in mice after intraperitoneal administration; format: functional; settings: ip
In short: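 Male mice in groups of three, dosed ip 1 h before apomorphine HCl 0.5 mg/kg sc. Motor activity counted for 20 min right after apomorphine.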

[3] = system: Dopamine receptor (Mus musculus); test: Inhibitory effects on the hyperactivity against dopamine receptor after peroral administration

Sequence of D(2) dopamine receptor (P61169 whole entry): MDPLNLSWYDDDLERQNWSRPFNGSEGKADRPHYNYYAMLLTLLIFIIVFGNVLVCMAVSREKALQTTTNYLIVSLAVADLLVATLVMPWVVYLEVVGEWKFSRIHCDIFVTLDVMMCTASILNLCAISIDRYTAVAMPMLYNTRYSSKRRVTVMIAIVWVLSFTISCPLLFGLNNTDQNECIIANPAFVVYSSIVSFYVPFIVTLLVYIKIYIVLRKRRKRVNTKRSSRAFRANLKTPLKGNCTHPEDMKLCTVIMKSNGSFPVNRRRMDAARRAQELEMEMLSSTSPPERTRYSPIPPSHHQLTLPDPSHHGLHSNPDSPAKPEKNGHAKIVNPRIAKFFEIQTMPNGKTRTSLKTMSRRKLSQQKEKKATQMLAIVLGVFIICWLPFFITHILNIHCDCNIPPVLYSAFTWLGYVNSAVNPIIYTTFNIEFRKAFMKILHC

Row | Ki [1] [nM] | ED50 [3] [mg/kg] | Structure (SMILES) | ED50 [2] [mg/kg]
1 | 9.6 | 60.3 | CCN1CCC[C@H]1CNC(=O)c1cc(S(N)(=O)=O)cc2c1O[C@@H](C)C2 | 5.7
2 |  |  | CCN1CCC[C@@H]1CNC(=O)c1cc(S(N)(=O)=O)ccc1OC | > 250
3 |  |  | CCN1CCC[C@H]1CNC(=O)c1cc(S(N)(=O)=O)ccc1OC [LEVOSULPIRIDE] | 9.3
4 | 51 | 135 | CCCCN1CCC[C@H]1CNC(=O)c1cc(S(N)(=O)=O)ccc1OC | 49.2
5 | 230 | 184 | CCCCN1CCC[C@@H]1CNC(=O)c1cc(S(N)(=O)=O)ccc1OC | 92.3
6 | 59 | 65 | CCCCCCN1CCC[C@@H]1CNC(=O)c1cc(S(N)(=O)=O)ccc1OC | 28.2
7 | 210 |  | CCCCN1CCC[C@H]1CNC(=O)c1cc(S(N)(=O)=O)cc2c1O[C@H](C)C2 | 72.1
8 |  |  | CCCCN1CCC[C@@H]1CNC(=O)c1cc(S(N)(=O)=O)cc2c1O[C@H](C)C2 | 11.6
9 | 6.7 |  | CCCCCCN1CCC[C@@H]1CNC(=O)c1cc(S(N)(=O)=O)cc2c1O[C@@H](C)C2 | 12.2
10 | 400 | 419 | CCN1CCC[C@@H]1CNC(=O)c1cc(S(N)(=O)=O)cc2c1O[C@@H](C)C2 | 71.7
11 | 21 | 87.3 | CCN1CCC[C@H]1CNC(=O)c1cc(S(N)(=O)=O)cc2c1O[C@H](C)C2 | 11
12 |  |  | CCCCCCN1CCC[C@H]1CNC(=O)c1cc(S(N)(=O)=O)cc2c1O[C@@H](C)C2 | > 100
13 | 9.4 |  | CCCCN1CCC[C@@H]1CNC(=O)c1cc(S(N)(=O)=O)cc2c1O[C@@H](C)C2 | 3.7
14 | 1400 | > 100 | CCCCCCN1CCC[C@H]1CNC(=O)c1cc(S(N)(=O)=O)ccc1OC | > 100
15 | 650 |  | CCN1CCC[C@@H]1CNC(=O)c1cc(S(N)(=O)=O)cc2c1O[C@H](C)C2 | 145
16 | 95 |  | CCCCN1CCC[C@H]1CNC(=O)c1cc(S(N)(=O)=O)cc2c1O[C@@H](C)C2 | 38.8
